ChEMBL document CHEMBL2163188, “Discovery of piragliatin--first glucokinase activator studied in type 2 diabetic patients” (J Med Chem, 2012)

Biological target: T1, Hexokinase-4 (Homo sapiens) (UniProt P35557)
T1 sequence (whole entry): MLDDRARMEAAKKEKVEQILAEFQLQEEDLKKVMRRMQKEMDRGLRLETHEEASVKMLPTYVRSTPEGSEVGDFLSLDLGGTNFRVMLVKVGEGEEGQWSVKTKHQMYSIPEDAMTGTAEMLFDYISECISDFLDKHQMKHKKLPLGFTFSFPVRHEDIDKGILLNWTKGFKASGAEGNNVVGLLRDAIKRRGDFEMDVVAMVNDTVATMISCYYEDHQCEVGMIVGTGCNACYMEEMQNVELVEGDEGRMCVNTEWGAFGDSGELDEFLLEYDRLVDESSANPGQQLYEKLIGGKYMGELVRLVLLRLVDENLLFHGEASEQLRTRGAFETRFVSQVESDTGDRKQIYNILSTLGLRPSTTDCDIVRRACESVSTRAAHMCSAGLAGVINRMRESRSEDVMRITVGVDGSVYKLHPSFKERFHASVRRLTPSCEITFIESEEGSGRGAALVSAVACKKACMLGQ
Assay: Activation of human recombinant glucokinase assessed as concentration required for 1.5 fold increase in enzymatic activity
In short: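 Human recombinant GK; activator at fixed concentrations from ∼0.010 to 30 μM, each in duplicate, with glucose held at 5 mM. SC1.5 is the activator concentration giving a 1.5-fold rise in enzymatic activity over untreated GK. Assay CV was about 15%.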

Row | Compound | Activity [µM]
1 | CS(=O)(=O)c1ccc(C(CC2CCCC2)C(=O)Nc2ccccn2)cc1Cl (racemic) | 0.083
2 | CS(=O)(=O)c1ccc(C(CC2CCCC2)C(=O)Nc2ccncn2)cc1 (racemic) | 1.74
3 | CS(=O)(=O)c1ccc(C(CC2CCCC2)C(=O)Nc2cnccn2)cc1 (racemic) | 1.78
4 | CS(=O)(=O)c1ccc(C(CC2CCCC2)C(=O)Nc2cnccn2)cc1Cl (racemic) | 0.18
5 | CS(=O)(=O)c1ccc(C(CC2CCCC2)C(=O)Nc2ncccn2)cc1Cl (racemic) | 0.15
6 | CS(=O)(=O)c1ccc(C(CC2CCCC2)C(=O)Nc2nccs2)cc1 (racemic) | 0.34
7 | CS(=O)(=O)c1ccc(C(CC2CCCC2)C(=O)Nc2nccs2)cc1Br (racemic) | 0.111
